# Activity calls are given as the source filed them. The rule behind the calls is not given here.
# Legend:
# HT-29 = experiment: Cytotoxicity against human HT-29 cells after 48 hrs by MTT assay; type: functional, cell-based; details: HT-29, 48 h
# COLO 205 = experiment: Cytotoxicity against human COLO205 cells after 48 hrs by MTT assay; type: functional, cell-based; details: COLO 205, 48 h
# In short: (§1)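 MTT assay. Medium with 10% FBS and 2 mM L-glutamine was DMEM for A431 and Colo-205, RPMI for A549, and MEM for MCF-7. Cultures were preincubated 24 h at 37 °C, 5% CO2. 1 × 10⁴ cells (trypan blue count) were exposed to 200, 100, 50, 25 and 10 concentration levels for 48 h at 37 °C. MTT was added for 4 h, formazan dissolved in DMSO, and A570 read. IC50 was curve-fitted from viability versus untreated cells, three experiments.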
# MCF7 = experiment: Cytotoxicity against human MCF7 cells after 48 hrs by MTT assay; type: functional, cell-based; details: MCF7, 48 h; in short: as §1
# A549 = experiment: Cytotoxicity against human A549 cells after 48 hrs by MTT assay; type: functional, cell-based; details: A549, 48 h; in short: as §1
# Nucleic Acid = experiment: Binding affinity to calf thymus DNA assessed as change in melting temperature at compound to DNA ratio of 1:5 after 18 hrs at pH 7; type: nucleic-acid assay; details: Bos taurus
# In short: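 Thermal melting of calf thymus DNA in 10 mM sodium phosphate with 1 mM Na2EDTA, pH 7.00. Compound was added from DMSO stock at a fixed 1:5 compound:DNA molar ratio. The mix was incubated 18 h at 37 °C, then A260 was monitored while heating at 1 °C/min over 40–90 °C. ΔTm is relative to DNA alone.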
# A-431 = experiment: Cytotoxicity against human A431 cells after 48 hrs by MTT assay; type: functional, cell-based; details: A-431, 48 h; in short: as §1
# Klebsiella pneumoniae [1] = experiment: Antibacterial activity against Klebsiella pneumoniae assessed as zone of inhibition at 100 ug/ml by agar plate method; type: functional; details: read-out: IZ
# In short: (§2)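 Well diffusion on Mueller-Hinton agar. Inoculum from 3–5 colonies was grown in nutrient broth and adjusted to 0.5 McFarland (about 1 × 10⁸ CFU/mL), then swabbed over the plate. Compounds were dissolved in DMSO and added to duplicate 6 mm wells. Plates were incubated 18 h at 37 °C, and inhibition zone diameter was read to the nearest mm. Ciprofloxacin was the positive control and DMSO the negative control.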
# Pseudomonas aeruginosa = experiment: Antibacterial activity against Pseudomonas aeruginosa assessed as zone of inhibition at 100 ug/ml by agar plate method; type: functional; details: read-out: IZ; in short: as §2
# Escherichia coli [2] = experiment: Antibacterial activity against Escherichia coli assessed as zone of inhibition at 100 ug/ml by agar plate method; type: functional; details: read-out: IZ; in short: as §2
# [3] = system: Staphylococcus epidermidis; experiment: Antibacterial activity against Staphylococcus epidermidis assessed as zone of inhibition at 50 ug/ml by agar plate method; type: functional, organism-based; in short: as §2
# Klebsiella pneumoniae [4] = experiment: Antibacterial activity against Klebsiella pneumoniae assessed as zone of inhibition at 50 ug/ml by agar plate method; type: functional, organism-based; in short: as §2
# Staphylococcus aureus = experiment: Antibacterial activity against Staphylococcus aureus assessed as zone of inhibition at 100 ug/ml by agar plate method; type: functional; details: read-out: IZ; in short: as §2
# Escherichia coli [5] = experiment: Antibacterial activity against Escherichia coli assessed as zone of inhibition at 50 ug/ml by agar plate method; type: functional, organism-based; in short: as §2
# Bacillus subtilis [6] = experiment: Antibacterial activity against Bacillus subtilis assessed as zone of inhibition at 100 ug/ml by agar plate method; type: functional; details: read-out: IZ; in short: as §2
# Bacillus subtilis [7] = experiment: Antibacterial activity against Bacillus subtilis assessed as zone of inhibition at 50 ug/ml by agar plate method; type: functional, organism-based; in short: as §2
# [8] = system: Staphylococcus epidermidis; experiment: Antibacterial activity against Staphylococcus epidermidis assessed as zone of inhibition at 100 ug/ml by agar plate method; type: functional; details: read-out: IZ; in short: as §2
ΔTm (Nucleic Acid) [°C],Compound,IC50 (HT-29) [µg/mL],IC50 (COLO 205) [µg/mL],IC50 (MCF7) [µg/mL],IC50 (A549) [µg/mL],IC50 (A-431) [µg/mL],zone of inhibition at 100 µg/mL (Klebsiella pneumoniae [1]) [mm],zone of inhibition at 100 µg/mL (Pseudomonas aeruginosa) [mm],zone of inhibition at 100 µg/mL (Escherichia coli [2]) [mm],Activity [3],Activity (Klebsiella pneumoniae [4]),zone of inhibition at 100 µg/mL (Staphylococcus aureus) [mm],Activity (Escherichia coli [5]),zone of inhibition at 100 µg/mL (Bacillus subtilis [6]) [mm],Activity (Bacillus subtilis [7]),zone of inhibition at 100 µg/mL [8] [mm]
4.1,COC(=O)[C@@H]1CCCN1C(=O)C1=C(C)NC(=S)NC1c1ccc(OC/C=C\COc2ccc(C3NC(=S)NC(C)=C3C(=O)N3CCC[C@H]3C(=O)OC)cc2OC)c(OC)c1 (stereo partly drawn),> 200,> 200,175,> 200,183,–,–,–,–,–,–,–,–,–,–
–,COC(=O)[C@@H]1CCCN1C(=O)C1=C(C)NC(=S)NC1c1cccc(OCCCCCOc2cccc(C3NC(=S)NC(C)=C3C(=O)N3CCC[C@H]3C(=O)OC)c2)c1 (stereo partly drawn),> 200,71,34,184,159,–,–,–,–,–,–,–,–,–,–
2.5,CCOC(=O)C1=C(C)NC(=S)NC1c1cccc(OC/C=C/COc2cccc(C3NC(=S)NC(C)=C3C(=O)OCC)c2)c1 (stereo not drawn),> 200,> 200,175,> 200,185,8,15,10,inactive,inactive,8,inactive,12,inactive,18
–,COC(=O)[C@@H]1CCCN1C(=O)C1=C(C)NC(=S)NC1c1cccc(OCCCOc2cccc(C3NC(=S)NC(C)=C3C(=O)N3CCC[C@H]3C(=O)OC)c2)c1 (stereo partly drawn),> 200,> 200,175,175,190,–,–,–,–,–,–,–,–,–,–
–,CCOC(=O)C1=C(C)NC(=S)NC1c1cccc(OCCCCOc2cccc(C3NC(=S)NC(C)=C3C(=O)OCC)c2)c1 (stereo not drawn),> 200,> 200,186,> 200,> 200,–,–,–,–,–,–,–,–,–,–
–,CCOC(=O)C1=C(C)NC(=S)NC1c1cccc(OCCCCCOc2cccc(C3NC(=S)NC(C)=C3C(=O)OCC)c2)c1 (stereo not drawn),> 200,190,178,> 200,74,–,–,–,–,–,–,–,–,–,–
3.1,COC(=O)[C@@H]1CCCN1C(=O)C1=C(C)NC(=S)NC1c1cccc(OC/C=C\COc2cccc(C3NC(=S)NC(C)=C3C(=O)N3CCC[C@H]3C(=O)OC)c2)c1 (stereo partly drawn),> 200,180,156,> 200,183,3,12,12,inactive,inactive,15,inactive,12,inactive,17
–,CCOC(=O)C1=C(C)NC(=S)NC1c1cccc(OC/C=C\COc2cccc(C3NC(=S)NC(C)=C3C(=O)OCC)c2)c1 (stereo not drawn),> 200,64,49,154,190,8,18,8,inactive,inactive,15,inactive,10,inactive,12
–,CCOC(=O)C1=C(C)NC(=S)NC1c1ccc(OCCCCOc2ccc(C3NC(=S)NC(C)=C3C(=O)OCC)cc2OC)c(OC)c1 (stereo not drawn),> 200,> 200,178,> 200,185,5,13,10,inactive,inactive,9,inactive,15,inactive,12
–,COC(=O)[C@@H]1CCCN1C(=O)C1=C(C)NC(=S)NC1c1ccc(OCCCCOc2ccc(C3NC(=S)NC(C)=C3C(=O)N3CCC[C@H]3C(=O)OC)cc2OC)c(OC)c1 (stereo partly drawn),> 200,154,169,> 200,190,–,–,–,–,–,–,–,–,–,–
